This is a sample that favours compounds with a hit; in the whole collection about 2.4% have one here.
CSN inh = inhibitors of human CSN-mediated cullin deneddylation. Q92905. Purified CSN, SCF-Nedd8-OG deneddylation, fluorescence polarization. inhibition, % at 12.5 µM. actives 0.38% (n = 360,000);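 active = pattern-corrected inhibition above about 35%, with an unprinted fluorescence ratio check between 0.5 and 1.5, limit read from the data, passing the limit was not always enough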;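 also: 0% = enzyme with substrate and 100% = substrate without enzyme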
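Assay system: purified human Csn5 enzyme expressed in HEK293T cells; measure: % inhibition; also added: SCFSkp2-Nedd8OG substrate at 10 nM final; technique: fluorescence polarization; times: reaction 90 min, room temperature; medium: Tris buffer pH 7.5, NaCl, DTT, Tween-20, trehalose, ovalbumin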
Rpn11 block = Rpn11 (human) deubiquitinase inhibition | O00487 | human 26S proteasome, Ub4-pepOG fluorescence polarization; 20S core pre-blocked with epoxomicin | inhibition, % at 20 µM | actives 0.59% (n = 360,000) | AID 588493;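 active = inhibition at 20 µM, scaled to each plate's controls, above about 33%, limit read from the data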
Target sequence (O00487 whole entry, looked up): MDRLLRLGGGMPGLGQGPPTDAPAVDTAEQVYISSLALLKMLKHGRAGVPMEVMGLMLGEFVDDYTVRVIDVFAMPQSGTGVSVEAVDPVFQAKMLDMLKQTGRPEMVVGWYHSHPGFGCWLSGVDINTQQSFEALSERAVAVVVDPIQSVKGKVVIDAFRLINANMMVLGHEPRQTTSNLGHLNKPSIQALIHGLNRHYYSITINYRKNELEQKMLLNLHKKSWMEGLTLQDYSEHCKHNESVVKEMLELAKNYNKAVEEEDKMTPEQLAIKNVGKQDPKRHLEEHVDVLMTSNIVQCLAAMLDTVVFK
TPT1 inhibitor = blocks Candida albicans tRNA 2'-phosphotransferase | recombinant caTPT1, FP RNA substrate dephosphorylation | inhibition, % at 5 µM | actives 0.81% (n = 300,000) | AID 1962;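 active = inhibition above the mean of all tested compounds plus 3 SD, set per screening campaign, cut at about 24% in these data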;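 also: plate controls were DMSO alone for no effect and ferristatin control at 100 nM for full effect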
HNF4A DNA FP = change in binding of human HNF4 alpha to DNA | HNF4a-FITC DNA binding, fluorescence polarization, 1 h | activity change, % at 10 µM | actives 0.3% (n = 360,000) | AID 1224865; in the data active = activity change above about 30%, passing the limit was not always enough
Neddyl block = cullin neddylation inhibition; inhibition, % at 25 µM; actives 0.58% (n = 360,000); P61081+Q13564; TR-FRET cullin neddylation, biochemical; in the data active = inhibition above about 36%
Rin1-Abl PPI inh = blocks binding of human Rin1 to Abl. TR-FRET Rin1/Abl binding, biochemical. P00519+Q13671. AID 588664. actives 0.4% (n = 360,000). inhibition, % at 7.35 µM; in the data active = inhibition above about 5%, passing the limit was not always enough
Rpn11 confirm = Rpn11 inhibition confirmation, single concentration | purified human 26S proteasome, Ub4-pepOG fluorescence polarization; proteasome pretreated with epoxomicin | actives 29% (n = 1,900) | inhibition, % at 20 µM | shares compounds with Rpn11 block
MMP-2 inh = counter-screen for RPN11 inhibitors: inhibition of human MMP-2 | shares compounds with Rpn11 block | recombinant MMP-2, FRET peptide cleavage fluorescence | inhibition, % at 20 µM | actives 4% (n = 1,900) | AID 602330;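 also: human MMP-2 activated beforehand with APMA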
Thrombin inh = blocks bovine thrombin, flagging nonselective RPN11 hits; shares compounds with Rpn11 block; bovine thrombin cleavage of Ub4-pepOG, fluorescence polarization; inhibition, % at 20 µM; AID 602333; actives 13% (n = 1,900);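 active = mean inhibition at least 40% at 20 µM, or signal 3 deviations below plate average, so some actives read negative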;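 also: plate controls were thrombin with DMSO for no effect and buffer wells lacking thrombin for full effect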
Active calls of the source: *; . = no result shown. Rule as the data show it, unless noted: active = inhibition above about 40%; inactive = the rest.

SMILES | CSN inh | Rpn11 block | TPT1 inhibitor | HNF4A DNA FP | Neddyl block | Rin1-Abl PPI inh | Rpn11 confirm | MMP-2 inh | Thrombin inh
CCCCc1ccc(-c2csc(/C(C#N)=C\c3ccc(C)o3)n2)cc1 | 38.0* | 62.4* | 4.4 | 44.7* | -2.8 | -0.9 | 11.6 | -4.7 | 6.4
COc1cc(C(=O)Nc2scc(-c3ccc(C)cc3)c2C(=O)O)cc(OC)c1OC | 1.4 | 0.7 | -1.3 | 2.1 | . | 0.3 | . | . | .
COc1cc(C2NC(=O)c3ccccc3O2)ccc1OC(C)C (configuration not stated) | -5.4 | -3.7 | -4.5 | 0.4 | 32.6 | -2.1 | . | . | .
COc1ccc(N2CCN(c3cc(C(=O)Nc4cc(OC)c(OC)c(OC)c4)ncn3)CC2)cc1OC | -4.1 | -9.5 | . | 3.7 | 5.3 | -4.8 | . | . | .
Cc1c(Br)c([N+](=O)[O-])nn1C(C)C(=O)N1CCCc2ccccc21 (configuration not stated) | -0.3 | -4.7 | -0.7 | -2.7 | -23.6 | -2.1 | . | . | .
O=C(C1CC(=O)N(c2ccccc2F)C1)N1CCOCC1 (configuration not stated) | 2.2 | 0.5 | . | 0.0 | -2.9 | 2.1 | . | . | .
CCOC(=O)c1cc2nc(-c3ccccc3)cc(C)n2n1 | -0.5 | -5.3 | -3.0 | 2.2 | . | -3.2 | . | . | .
CCOC(=O)c1c(NC(=O)CN2CCCc3ccccc32)sc(C)c1CC | 7.0 | 44.1* | 4.6 | 8.5 | -6.8 | -0.8 | -1.4 | -25.6 | 5.5
CC(OC(=O)Nc1ccccc1)C(=O)OC1CCCCC1 (configuration not stated) | -2.8 | -6.5 | . | 2.3 | 15.1 | 2.5 | . | . | .
Cc1csc(NC(=O)CSc2nc3sc(C)c(C)c3c(=O)[nH]2)n1 | 19.6 | 53.1* | 11.8 | 21.4 | -60.0 | 2.4 | 44.3* | -4.5 | 28.9
NS(=O)(=O)c1ccc(NC(=O)c2ccc(-c3ccccc3)cc2)cc1 | 33.7 | 100.8* | . | -31.8 | -26.1 | 0.6 | 119.2* | 13.5 | 17.5
COc1cc(/C=N/OCC(=O)NC2CCCCC2C)ccc1OCc1ccc(Cl)cc1 (configuration not stated) | -5.7 | 6.2 | -0.9 | 0.8 | -2.5 | -1.6 | . | . | .
Cc1ccc(C(=O)NCc2ccccn2)cc1S(=O)(=O)N1CCCCC1 | -2.5 | 9.0 | -2.2 | 1.6 | -2.9 | -6.4 | . | . | .
CCN(CC)C(=O)c1ncn2c1c(=O)[nH]c1ccccc12 | -3.6 | 1.9 | . | -0.7 | 2.6 | -2.5 | . | . | .
CN(CCC#N)C(=O)COC(=O)c1c2c(nc3ccccc13)/C(=C/c1ccco1)CC2 | 44.7 | 71.4* | 20.2 | -11.0 | 13.3 | 5.8 | 44.8* | 29.7 | 25.4
COc1cccc(-c2csc3nnc(SCC(=O)c4ccc(NC(C)=O)cc4)n23)c1 | 17.2 | 39.5* | -1.2 | -0.3 | -80.2 | 1.4 | 21.8 | 7.1 | 8.5
CCCn1c(SC/C(O)=C(\C#N)c2nc3ccccc3[nH]2)n[nH]c1=O | 9.4 | 38.6* | 12.7 | 6.8 | 3.4 | 2.7 | 33.5 | -9.7 | 29.6
Cc1nc(NC(=O)c2ccco2)sc1-c1csc(Nc2ccc(Cl)cc2)n1 | 103.9 | 42.1* | -3.7 | 4.8 | 16.8 | 1.2 | 12.1 | 34.7 | -4.9
Cn1cnnc1SC/C(O)=C(\C#N)c1nc2ccccc2[nH]1 | -1.6 | 5.8 | -1.9 | 2.6 | 5.3 | 3.2 | . | . | .
CCCCn1c(/N=C/c2ccc3c(c2)OCO3)nc2ccccc21 | -0.1 | 6.9 | -5.0 | -5.1 | 7.0 | 1.5 | . | . | .

Compound activity from PubChem.
